Published values from different studies.
Protocols differ between the studies behind these lines.
Organism: Pichia kudriavzevii
Read-out: microbial growth
Strain: ATCC6258

For `CCCCCCCOc1c(OC)cc(NC(C)CCCNC(=O)C(N)C(C)CC)c2nc(C(C)(C)C)ccc12` (stereo not drawn), the MIC was 10 µg/mL.
For `C=C(C)[C@@H]1CC[C@]2(C(=O)O)CC[C@]3(C)[C@H](CC[C@@H]4[C@@]5(C)CC[C@H](O)C(C)(C)[C@@H]5CC[C@]43C)[C@@H]12`, the MIC was 250 µg/mL (broth dilution; 48 h).
The MIC of `CCCCCN1CCN(CC(O)(Cn2cncn2)c2ccc(F)cc2F)CC1` (stereo not drawn) is reported as greater than 31.3 µg/mL (broth dilution; 48 h).
For `C[C@@H]1[C@H](O)[C@@H](C)/C=C/C=C/C=C/C=C/C=C/C=C/C=C/[C@H](O[C@@H]2O[C@H](C)[C@@H](O)[C@H](N)[C@@H]2O)C[C@@H]2O[C@](O)(C[C@@H](O)C[C@@H](O)[C@H](O)CC[C@@H](O)C[C@@H](O)CC(=O)O[C@H]1C)C[C@H](O)[C@H]2C(=O)O`, the MIC was 0.5 µg/mL (broth dilution).
`C=C(C)[C@@H]1CC[C@]2(C)CC[C@]3(C)[C@H](CC[C@@H]4[C@@]5(C)CC[C@H](O)C(C)(C)[C@@H]5CC[C@]43C)[C@@H]12` gave an MIC of 250 µg/mL (broth dilution; 48 h).
`CCCCCOc1c(OC)cc(NC(C)CCCNC(=O)C(N)Cc2ccccc2)c2nc(C(C)(C)C)ccc12` (stereo not drawn) gave an MIC of 10 µg/mL.
`C=C(C)[C@@H]1CC[C@]2(C)CC[C@]3(C)[C@H](CC[C@@H]4[C@@]5(C)CCC(=O)C(C)(C)[C@@H]5CC[C@]43C)[C@@H]12` has an MIC of 500 µg/mL (broth dilution; 48 h).
The MIC of `CCCCCOc1c(OC)cc(NC(C)CCCNC(=O)C(N)Cc2cc3ccccc3[nH]2)c2nc(C(C)(C)C)ccc12` (stereo not drawn) is reported as 10 µg/mL.
`OC(CNCCN1CCOCC1)(Cn1cncn1)c1ccc(F)cc1F` (stereo not drawn) has an MIC of greater than 31.3 µg/mL (broth dilution; 48 h).
For `C[C@@H]1[C@H](O)[C@@H](C)/C=C/C=C/C=C/C=C/C=C/C=C/C=C/[C@H](O[C@@H]2O[C@H](C)[C@@H](O)[C@H](N)[C@@H]2O)C[C@@H]2O[C@](O)(C[C@@H](O)C[C@@H](O)[C@H](O)CC[C@@H](O)C[C@@H](O)CC(=O)O[C@H]1C)C[C@H](O)[C@H]2C(=O)O`, the MIC was 1.35 µM.
`CCCCCCCCCCN1CCNCC1` has an MIC of 7.8 µg/mL (broth dilution; 48 h).
The MIC of `CCCCCCOc1c(OC)cc(NC(C)CCCN)c2nc(C(C)(C)C)cc(C)c12` (stereo not drawn) is reported as 5 µg/mL.
